Source: PubChem
TRPC4 agonist: activators of mouse TRPC4 channel, primary screen, Fluo4 calcium, HEK293 TRPC4beta/mu-opioid cells; Fluo4 calcium fluorescence; active compounds read high; B-score at 10 µM; 310,000 compounds, 0.49% hits;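 active = B-score above 5 SD of library B-scores, and initial fluorescence ratio not above library mean plus 5 SD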;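 also: positive B-score marks a calcium rise read as TRPC4 activation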
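system = HEK293 cells stably co-expressing mouse TRPC4beta and mu-opioid receptor | schedule = Fluo4 dye loading 45 min at room temperature, 110 s recording | measure = B-scored integrated calcium fluorescence ratio | signal = Fluo4 calcium-sensitive dye fluorescence, kinetic, 1 Hz baseline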
TRPC4 PAM: positive allosteric modulators of TRPC4, primary screen, cell-based, mouse TRPC4beta, HEK293 mu-opioid, Fluo-4 calcium | B-score at 10 µM | 310,000 compounds, 0.42% hits | DAMGO EC20, Fluo-4 Ca2+ flux; active compounds read high | AID 2227, 2009;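 active = B-score of calcium response area above 5 SD of library B-scores, with initial fluorescence ratio within 5 SD of library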;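 also: B-score of integrated fluorescence ratio over time as area under calcium response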
TRPC6 inhibitor: mouse TRPC6 channel inhibitors, primary screen, cell-based, HEK293, membrane potential dye; AID 2553, 2010; B-score at 10 µM; Short transient receptor potential channel 6 (Mus musculus), Q61143; 310,000 compounds, 1.1% hits; ACh-evoked depolarization; active compounds read low;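 active = B-score under library mean minus 3 SD, initial fluorescence not abnormally high, positive integrated signal ratio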;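 also: B-score derived from integrated fluorescence ratio over the kinetic read; more negative B-score means stronger inhibition of depolarization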
TRPC6 act: mouse TRPC6 channel activators, primary screen, cell-based, HEK293, membrane potential dye; Short transient receptor potential channel 6 (Mus musculus), Q61143; B-score at 10 µM; 310,000 compounds, 0.13% hits; HEK293-TRPC6 membrane potential dye fluorescence; active compounds read high;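 active = B-score of the integrated fluorescence ratio above library mean plus 3 SD, and starting fluorescence ratio within library mean plus 5 SD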;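 also: higher score means more depolarization so channel activation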
TRPC4 inh: inhibitors of mouse TRPC4 channel, primary screen, Fluo4 calcium, HEK293 TRPC4beta/mu-opioid cells | Short transient receptor potential channel 4 (Mus musculus), Q9QUQ5 | DAMGO-evoked Fluo4 calcium flux; active compounds read low | B-score at 10 µM | 300,000 compounds, 0.39% hits | AID 2247, 2010;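 active = B-score over 3 SD under the library average, no early fluorescence shift, positive overall ratio signal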
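Material: HEK293 cells with stable TRPC4beta plus mu-opioid receptor expression; probe or stimulus: DAMGO in two steps, submaximal then maximal; technique: Fluo4 calcium fluorescence by kinetic imaging, 5 s 1 Hz baseline; measure: integrated fluorescence ratio relative to baseline, converted to per-well B score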
Kir21 inh: inhibitors of mouse Kir2.1 inward-rectifier potassium channel | 310,000 compounds, 0.85% hits | B-score at 10 µM | HEK293-Kir2.1, FluxOR thallium flux fluorescence; active compounds read low | Inward rectifier potassium channel 2 (Mus musculus), P35561;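 active = fluorescence ratio B-score at or below minus 3 SD of library scores, with starting-brightness B-score within 2 SD, cut at about -4.2 in these data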;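 also: channel flux triggered by added potassium and thallium sulfate stimulus; B-score of peak minus minimum fluorescence over baseline after thallium stimulus; more negative B-score means stronger Kir2.1 block with less thallium influx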
TRPC4 sel inh 2: second selectivity test of TRPC6 inhibitors: effect on mouse TRPC4; shares compounds with TRPC6 inhibitor; inhibition, % at 10 µM; 920 compounds, 42% hits; HEK293 TRPC4/MOR, membrane potential dye fluorescence; channel activated by saturating DAMGO dose; AID 2776;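 active = compounds whose fluorescence signal differed from control wells by over 3 SD, either direction, in both duplicate plates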
TRPC4 spec: mouse TRPC4 modulation by TRPC6 hits, confirmation, selectivity assay for TRPC6 inhibitor project, cell-based, HEK293 TRPC4/mu-opioid, membrane potential dye; activity change, negative = inhibition, % at 10 µM; membrane potential fluorescence; shares compounds with TRPC6 inhibitor; 920 compounds, 61% hits;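 active = rise or fall in signal beyond 3 SD of buffer-only wells in both replicate plates, either sign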;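 also: integrated kinetic ratio of fluorescence range over baseline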
HEK293 MPD ctr 2-1: nonspecific membrane potential effects, parental HEK293, confirmation, counter-screen for TRPC6 inhibitor project, cell-based, second counter screen; shares compounds with TRPC6 inhibitor; parental HEK293 membrane potential dye fluorescence; maximal acetylcholine challenge after compound addition; signal change vs control, % at 10 µM; 920 compounds, 31% hits; AID 2779, 2010;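 active = membrane potential signal moving either way by over 3 SD of the maximum-effect control, in both duplicate plates, meaning non-specific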
HEK293 MPD ctr-1: membrane potential modulation in parental HEK293, confirmation, counter-screen for TRPC6 inhibitor project, cell-based. shares compounds with TRPC6 inhibitor. parental HEK293 membrane potential dye fluorescence. membrane potential signal change, % at 10 µM. 920 compounds, 60% hits. AID 2780, 2010;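 active = membrane potential signal shifting up or down by more than 3 SD of buffer-only wells, on both duplicate plates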
HEK293 MPD ctr-2: parental HEK293 membrane potential modulation, confirmation, counter-screen for TRPC6 modulator project, cell-based; shares compounds with TRPC6 inhibitor; membrane potential dye fluorescence; membrane potential signal change, % at 10 µM; 2,400 compounds, 51% hits;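 active = membrane potential signal moves up or down beyond 5 SD from buffer-only wells, on both duplicate plates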
HEK293 MPD ctr 2-2: second check of TRPC6 modulator effects in parental HEK293 cells; shares compounds with TRPC6 inhibitor; membrane potential dye fluorescence; after compound, maximal acetylcholine stimulation; inhibition, % at 10 µM; 2,400 compounds, 14% hits; AID 488926;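 active = membrane potential signal drops by more than 5 SD from the mean control signal, in both duplicate plates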;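 also: plate controls were acetylcholine ECmax control wells for no effect and buffer only wells for full effect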
TRPC4/MOR mod: TRPC4 modulation by TRPC6 hit compounds, confirmation, selectivity assay for TRPC6 modulator project, cell-based, HEK293 TRPC4/mu-opioid, membrane potential dye, mouse. shares compounds with TRPC6 inhibitor. membrane potential fluorescence. percent change from control (negative = decrease, positive = increase), % at 10 µM. 2,400 compounds, 69% hits;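 active = membrane potential signal moved up or down beyond 5 SD of buffer control wells, in both duplicate plates, actives on both sides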;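 also: plate controls were assay buffer wells for no effect and DAMGO maximal-effect wells for full effect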
TRPC4/MOR inh 2: second selectivity test of TRPC6 modulators against mouse TRPC4. HEK293 TRPC4/mu-opioid, membrane potential dye fluorescence; stimulated with maximal-effect DAMGO. shares compounds with TRPC6 inhibitor. inhibition, % at 10 µM. 2,400 compounds, 55% hits;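 active = drop in membrane potential signal beyond 5 SD of the control wells in both duplicate plates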;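 also: TRPC4 counter screen for TRPC6 hits run under conditions tuned for TRPC6 not TRPC4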
TRPC6 block conf: mouse TRPC6 channel inhibitors, confirmation, HEK293 cells, membrane potential dye, duplicate; shares compounds with TRPC6 inhibitor; ACh-evoked depolarization; inhibition, % at 10 µM; 3,300 compounds, 43% hits; AID 488960, 2010;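 active = fluorescence ratio falls more than 5 SD below the full-stimulation control mean, in both duplicate runs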;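 also: integrated fluorescence ratio of peak minus minimum over baseline after agonist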
TRPC6 act confirm: mouse TRPC6 channel activators, confirmation, HEK293 cells, membrane potential dye, duplicate. 2,800 compounds, 11% hits. HEK293-TRPC6 membrane potential dye fluorescence, FDSS. activation, % at 10 µM. shares compounds with TRPC6 inhibitor;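 active = ratio signal rise beyond 5 SD above unstimulated control wells' mean, seen in both duplicate runs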;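 also: plate controls were buffer EC0 wells for no effect and acetylcholine ECmax response for full effect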
Starred values were filed as active, the others as inactive; i = inactive; . = not tested or not shown. Most compounds without a hit are left out; they make up all but 3% or so of the library.

SMILES	TRPC4 agonist	TRPC4 PAM	TRPC6 inhibitor	TRPC6 act	TRPC4 inh	Kir21 inh	HEK293 MPD ctr-2	HEK293 MPD ctr 2-2	TRPC4/MOR mod	TRPC4/MOR inh 2	TRPC6 block conf	TRPC6 act confirm	others
Cc1ccc(S(=O)(=O)N/N=C/c2ccccc2F)cc1[N+](=O)[O-]	i	i	i	i	i	-0.03	.	.	.	.	.	.
O/N=C/c1ccc2cccc(OCc3ccccc3)c2n1	i	i	i	i	i	0.09	.	.	.	.	.	.
COc1cc(O)c(C(CCN2CCCC(C)C2)c2ccc(N(C)C)cc2)c(OC)c1 (stereo not drawn)	i	i	-7*	i	i	-2.5	.	.	.	.	i	i	TRPC4 sel inh 2=62%*;TRPC4 spec=i;HEK293 MPD ctr 2-1=i;HEK293 MPD ctr-1=i
COC(=O)c1ccc(Oc2cc(C)nc(NCc3ccccc3)n2)cc1	i	i	i	i	i	0.65	.	.	.	.	.	.
CC(=O)N(C)c1nc(N)n(-c2ccccc2)n1	i	i	i	i	i	-0.92	.	.	.	.	.	.
COc1ccc2c(c1)CCCN2C(N)=Nc1ccc(Cl)cc1	i	i	-6.5*	i	i	-7.6*	114%*	i	16%*	69%*	i	.
COc1ccc(CCNC(=O)c2cc3c(=O)n4ccccc4nc3n(CC3CCCO3)c2=N)cc1OC (stereo not drawn)	i	i	-5*	i	i	-0.03	106%*	i	12%*	i	46%*	.
Cc1ccc(N2CC(C(=O)N3CCOCC3)CC2=O)cc1Cl (stereo not drawn)	i	i	i	i	i	-1.8	.	.	.	.	.	.
COc1ccc(N2C(=O)C(C)C(Cc3ccc(C)cc3)C2=O)cc1 (stereo not drawn)	i	i	i	i	i	-0.05	.	.	.	.	.	.
CCC(C(=O)Nc1ccccc1)c1ccccc1 (stereo not drawn)	i	i	i	i	i	-0.73	.	.	.	.	.	.
CN1CCc2c(sc3c2C(=O)NC(/C=C\c2ccccc2)N3)C1 (stereo not drawn)	i	i	-5.7*	i	i	0.59	i	i	-14%*	63%*	58%*	i
OCc1nc2ccccc2n1CCCCOc1ccccc1	i	i	i	i	i	-0.4	.	.	.	.	.	.
O=c1cc(CNc2ccc(Br)cc2)nc2sccn12	i	i	-7*	i	i	0.93	i	i	i	i	i	i
CC(C)N(CCNC(=O)COc1ccc2oc3c(c2c1)CCCC3)C(C)C	i	i	i	i	i	-0.23	.	.	.	.	.	.
Cc1cc(C)n2[nH]c(=O)c(N=Nc3ccc(S(N)(=O)=O)cc3)c2n1	i	i	-15*	i	i	-0.56	-397%*	102%*	-60%*	68%*	79%*	i
Cc1nc(NCCCn2ccnc2)c2ccccc2n1	i	i	-7.7*	i	i	-3.1	-237%*	61%*	-38%*	38%*	52%*	i
O=C(Cc1ccc(O)cc1)N/N=C/c1cccnc1	i	i	i	i	i	-0.22	.	.	.	.	.	.
COc1cccc(-c2nc(NCCN3CCOCC3)c3ccccc3n2)c1O	i	i	i	i	i	-0.12	.	.	.	.	.	.
Cn1c(=O)c(C(=O)Nc2ccccc2S(N)(=O)=O)c(O)c2ccccc21	i	i	i	i	i	1.6	.	.	.	.	.	.
C/C=C/C=C/C(=O)N1CC[C@]23c4ccccc4N[C@H]4N(C)c5cccc6c5[C@]42CCN([C@H]6C2OC2(C)C)[C@H]13 (stereo partly drawn)	i	i	-6.5*	i	i	0.14	i	i	i	30%*	66%*	.
NC1=NC(=Nc2ccc(Br)cc2)c2ccccc21	i	i	-5*	i	i	2.5	i	i	-17%*	40%*	i	i
O=C(Cn1ccc2ccccc2c1=O)NCC(=O)N1CCN(c2ccccc2F)CC1	i	i	i	i	i	-0.03	.	.	.	.	.	.
CCN(CC)S(=O)(=O)c1ccc(N2CCOCC2)c(NC(=O)C23CC4CC(CC(Cl)(C4)C2)C3)c1	i	i	-6.4*	i	i	0.65	164%*	i	i	i	38%*	.
